In PubChem BioAssay one finds outcome, potentiation and activation data, which are given here for 30 compounds.

Active and inactive are the calls of the source.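 Rule for the calls, unless noted: active = mean duplicate potentiation above the buffer control mean plus 5 SD of buffer wells; inactive = the rest.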

A short description of test [1]: nonspecific flux increase, KCNQ1-free cells – parental CHO cells, counter-screen for KCNQ1 potentiator project (AID 493006;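 active = duplicate-averaged activation above buffer control mean plus 5 SD of those controls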). Conditions: parental CHO-K1 cells, FluxOR thallium flux, at 10 µM; stronger effect = higher value. An outline of the steps: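 Material: parental CHO-K1 cells, FluxOR dye-loaded; Also added: Potassium/thallium depolarization pulse; Schedule: overnight 37 °C plating, 90 min dye, 20 min dark compound; Signal: kinetic FluxOR fluorescence, 10 s baseline, 110 s after stimulus.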
(In general: Counterscreens check selectivity or assay interference.)

Test [2] deals with Potassium voltage-gated channel subfamily KQT member 1 (Homo sapiens) (UniProt P51787). As to the kind of experiment: enhancement of KCNQ1 channel thallium flux – FluxOR thallium flux, CHO cells, duplicates, confirmation (AID 493007;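 active = potentiation averaged over duplicate wells exceeding buffer-only control mean by more than 3 SD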;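 for outcome: cells depolarized by a potassium plus thallium sulfate stimulus after compound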). As to conditions: KCNQ1 cell line, FluxOR thallium flux fluorescence, at 10 µM; stronger effect = higher value, % of reference activator effect, buffer zero. An outline of the steps:
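System: KCNQ1-expressing CHO cell line; technique: kinetic thallium influx fluorescence with FluxOR dye, 10 s baseline, 110 s post-stimulus; timing: dye 90 min then compound 20 min, both at room temperature; controls: buffer-only wells as 0% and R-L3 activator as 100%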

For test [3], the target named is Potassium voltage-gated channel subfamily KQT member 2 (Rattus norvegicus) (UniProt O88943). Nature of the test: KCNQ2 thallium flux enhancement – KCNQ2-CHO-K1 cells, selectivity assay for KCNQ1 potentiator project (AID 493009).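 Note: assay conditions were tuned for KCNQ1 rather than KCNQ2 modulators; signal is max minus min fluorescence divided by baseline after thallium stimulus.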 As to conditions: FluxOR thallium flux fluorescence, at 10 µM; stronger effect = higher value, scaled: buffer 0, activator control 100.
Sequence of Potassium voltage-gated channel subfamily KQT member 2 (Rattus norvegicus) (O88943 whole entry, looked up): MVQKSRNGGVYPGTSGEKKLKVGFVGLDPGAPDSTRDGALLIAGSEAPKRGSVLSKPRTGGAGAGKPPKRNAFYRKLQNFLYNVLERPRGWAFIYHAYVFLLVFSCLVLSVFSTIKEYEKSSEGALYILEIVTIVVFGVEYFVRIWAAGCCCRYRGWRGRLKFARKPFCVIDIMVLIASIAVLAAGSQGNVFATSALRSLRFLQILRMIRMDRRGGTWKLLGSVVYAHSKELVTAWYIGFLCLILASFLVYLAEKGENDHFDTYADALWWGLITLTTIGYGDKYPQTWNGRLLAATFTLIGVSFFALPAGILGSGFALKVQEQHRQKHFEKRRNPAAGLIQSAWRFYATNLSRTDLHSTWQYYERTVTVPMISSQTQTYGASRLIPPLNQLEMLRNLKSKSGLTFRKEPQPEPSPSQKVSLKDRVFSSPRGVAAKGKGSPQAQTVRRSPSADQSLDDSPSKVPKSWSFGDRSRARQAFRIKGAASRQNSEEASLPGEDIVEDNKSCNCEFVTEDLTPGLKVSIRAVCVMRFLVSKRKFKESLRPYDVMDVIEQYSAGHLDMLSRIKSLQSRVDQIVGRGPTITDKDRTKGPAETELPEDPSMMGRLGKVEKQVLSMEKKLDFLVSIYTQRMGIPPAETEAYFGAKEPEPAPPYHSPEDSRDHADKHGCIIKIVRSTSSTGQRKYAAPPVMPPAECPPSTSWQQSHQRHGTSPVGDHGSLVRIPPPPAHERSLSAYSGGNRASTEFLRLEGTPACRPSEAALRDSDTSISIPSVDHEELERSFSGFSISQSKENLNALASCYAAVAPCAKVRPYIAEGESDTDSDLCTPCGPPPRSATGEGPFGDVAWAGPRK
The target in test [4] is Potassium voltage-gated channel subfamily KQT member 1 (Homo sapiens) (UniProt P51787). Nature of the test: KCNQ1 activators by electrophysiology – IonWorks patch clamp, KCNQ1-CHO cells, orthogonal assay for KCNQ1 potentiator project, confirmation (AID 493184;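 active = current rise at least 3 SD above the untreated control mean in each of two repeat wells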). As to conditions: automated patch clamp current, at 10 µM; stronger effect = higher value. Put shortly:
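Test system: KCNQ1-expressing CHO cells. Medium: pH 7.4 external bath. Probe or stimulus: voltage step from -90 mV holding to +40 mV, 2,000 ms. Compound: 10 µM final, single point. Detection: automated perforated-patch electrophysiology. Read-out: percent current increase versus pre-compound level. Repeats: two replicates.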
(Patch clamp records ionic current or voltage across a cell membrane.)

In test [5] the target is Potassium voltage-gated channel subfamily E member 1 (Homo sapiens) + Potassium voltage-gated channel subfamily KQT member 1 (Homo sapiens) (UniProt P15382+P51787). Nature of the test: KCNQ1-E1 channel activation – thallium flux, CHO-K1 KCNQ1/E1 cells, selectivity assay for KCNQ1 potentiator project, confirmation (AID 493186;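 active = mean duplicate activation above the buffer control mean plus 5 SD of those controls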). Conditions: FluxOR thallium flux, at 10 µM; stronger effect = higher value. An outline of the steps:
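Material: CHO-K1 cells with KCNQ1/E1 / Timing: dye 90 min, compound 20 min, room temperature / Technique: kinetic thallium-sensitive FluxOR dye fluorescence / Read-out: percent activation scaled between buffer and R-L3 ratio signals / Replicates: tested in duplicate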

Sequence of Potassium voltage-gated channel subfamily KQT member 1 (Homo sapiens) (P51787 whole entry, looked up): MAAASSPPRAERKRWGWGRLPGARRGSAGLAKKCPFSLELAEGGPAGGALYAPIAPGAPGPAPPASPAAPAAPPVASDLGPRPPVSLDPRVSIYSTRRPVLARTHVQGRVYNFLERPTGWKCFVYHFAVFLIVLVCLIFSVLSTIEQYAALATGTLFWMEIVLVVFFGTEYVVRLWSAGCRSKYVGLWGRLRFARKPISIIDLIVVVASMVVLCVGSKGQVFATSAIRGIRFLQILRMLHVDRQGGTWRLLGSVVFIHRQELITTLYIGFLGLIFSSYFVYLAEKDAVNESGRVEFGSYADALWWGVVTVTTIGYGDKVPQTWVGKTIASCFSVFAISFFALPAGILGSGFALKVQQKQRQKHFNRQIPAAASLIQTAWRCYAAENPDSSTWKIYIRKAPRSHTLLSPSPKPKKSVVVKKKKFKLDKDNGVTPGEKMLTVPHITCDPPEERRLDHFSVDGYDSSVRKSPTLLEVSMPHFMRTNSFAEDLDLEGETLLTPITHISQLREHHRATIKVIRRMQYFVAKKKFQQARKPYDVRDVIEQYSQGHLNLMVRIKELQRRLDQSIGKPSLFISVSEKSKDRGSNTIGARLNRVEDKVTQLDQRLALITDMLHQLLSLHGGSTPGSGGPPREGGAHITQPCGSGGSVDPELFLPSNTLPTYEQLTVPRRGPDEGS
Sequence of Potassium voltage-gated channel subfamily E member 1 (Homo sapiens) + Potassium voltage-gated channel subfamily KQT member 1 (Homo sapiens) (P51787 whole entry, looked up): as the sequence (P51787 whole entry, looked up) above

For the compound `O=C(Nc1cccnc1)NC1CCCCC1`, the result in test [1], in test [2], in test [3], in test [4] and in test [5] was inactive.
Regarding `Cc1onc(-c2ccccc2)c1C(=O)NC(=S)Nc1sc2c(c1C#N)CCCC2`, the outcome in test [1], in test [3], in test [4] and in test [5] was inactive. Besides, the potentiation in test [2] is 31.5% (active).
Consider `CCOC(=O)c1c(N)sc(N)c1C(=O)OCC`, for which the result in test [1], in test [2], in test [4] and in test [5] was inactive. Moreover, in test [3], the potentiation was 170% (active).
In the case of `CCCSc1ncnc2c1oc1ccccc12`, the result in test [1], in test [2], in test [3], in test [4] and in test [5] was inactive.
As for `COc1ccc(CC(=O)NC(=S)Nc2cccc(C)c2)cc1`, the result in test [1], in test [2], in test [3], in test [4] and in test [5] was inactive.
In the case of `O=C(NC(=S)Nc1ccc2c(c1)OCCO2)c1cccc2ccccc12`, the result in test [1], in test [2], in test [3], in test [4] and in test [5] was inactive.
In the case of `CCCCOC(=O)c1ccc(NC(=S)NC(=O)c2ccco2)cc1`, the result in test [1], in test [2], in test [3], in test [4] and in test [5] was inactive.
In the case of `C=CCNC(=S)NNC(=O)COc1c(Cl)cc(Cl)cc1Cl`, the result in test [1], in test [2], in test [3], in test [4] and in test [5] was inactive.
Turning to `CCC(C)NCC(=O)Nc1sc2c(c1C(N)=O)CCC2` (stereo not given), the result in test [1], in test [2], in test [3], in test [4] and in test [5] was inactive.
On to `CC1=NOC(=O)/C1=C\c1ccc(-c2ccc(Br)cc2)o1`, for which the outcome in test [1], in test [2], in test [3], in test [4] and in test [5] was inactive.
For the compound `COc1cccc(-c2nc(=S)c3c(o2)CCCC3)c1`, the outcome in test [1], in test [2], in test [3], in test [4] and in test [5] was inactive.
On to `CCCN(CCC)Cc1c(C(=O)N/N=C/C(C)=C\c2ccco2)nnn1-c1nonc1N`, for which the outcome in test [1], in test [2], in test [3], in test [4] and in test [5] was inactive.
With `O=C(NC1=NCCS1)c1ccc(N2CCCC2=O)cc1`, the outcome in test [1], in test [3], in test [4] and in test [5] was inactive. Moreover, the potentiation in test [2] is 28.5% (active).
`S=c1[nH]nc(-c2ccco2)n1/N=C/c1ccc(Br)s1`: the result in test [1], in test [2], in test [3], in test [4] and in test [5] was inactive.
Consider `C/C(=N\Nc1nc2ccccc2s1)c1ccc(Br)s1`, for which the outcome in test [1], in test [2], in test [3], in test [4] and in test [5] was inactive.
Turning to `CC(C)(C)NCC(O)CON=C1c2ccccc2-c2ccccc21` (stereo not given), the result in test [1], in test [2], in test [3] and in test [4] was inactive. Also, in test [5], the activation was 15.2% (active).
With `Cc1ccsc1/C=N\NC(=O)c1n[nH]c2c1CCC2`, the result in test [1], in test [2], in test [3], in test [4] and in test [5] was inactive.
Consider `CCOC(=O)c1ccc(N2C(=O)C3ON(c4ccccc4)C(c4ccco4)C3C2=O)cc1` (stereo not given), for which the outcome in test [1], in test [2], in test [3], in test [4] and in test [5] was inactive.
Take `S=C(NCCc1ccccc1)N/N=C/C1CCCCC1`: the outcome in test [1], in test [2], in test [3], in test [4] and in test [5] was inactive.
As to `CC1CN(C(=S)NC(=O)c2ccco2)CC(C)O1` (stereo not given), the outcome in test [1], in test [2], in test [3], in test [4] and in test [5] was inactive.
`COc1ccc(C2c3ccc4ccccc4c3Oc3ncn(CCN4CCOCC4)c(=N)c32)cc1OC` (stereo not given): the result in test [1], in test [2], in test [3], in test [4] and in test [5] was inactive.
Consider `Cn1c(O)c(N=NC(=S)Nc2ccccc2F)c2cc(S(=O)(=O)N3CCOCC3)ccc21`, for which the outcome in test [1], in test [2], in test [3], in test [4] and in test [5] was inactive.
Regarding `O=C(NC(=S)N1CCCCCC1)c1ccccc1Cl`, the outcome in test [1], in test [4] and in test [5] was inactive. The potentiation in test [2] is 25% (active); in test [3], 146% (active).
On to `Cc1ccc(O)c(NC(=S)NC(=O)COc2ccc(Br)cc2)c1`, for which the result in test [1], in test [2], in test [3], in test [4] and in test [5] was inactive.
Regarding `COC(=O)N1C(=O)[C@@](Cc2ccccc2)(c2ccccc2)N1C(=O)OC`, the outcome in test [1], in test [3], in test [4] and in test [5] was inactive. In test [2], the potentiation was 24% (active).
Regarding `N/C(=N\OC(=O)c1cccc2ccccc12)c1ccc(Br)cc1`, the result in test [1], in test [2], in test [3], in test [4] and in test [5] was inactive.
Turning to `CCOC(=O)C1CCN(S(=O)(=O)c2ccc3c4c2CC(=O)N4CC(C)S3)CC1` (stereo not given), the outcome in test [1], in test [2], in test [3], in test [4] and in test [5] was inactive.
On to `COc1ccc(-c2cc(-c3ccccc3)c(C#N)c(=S)[nH]2)cc1`, for which the outcome in test [1], in test [2], in test [3], in test [4] and in test [5] was inactive.
For `Cc1ccc(-c2noc(CNS(=O)(=O)c3ccccc3)n2)cc1`, the result in test [1], in test [2], in test [3], in test [4] and in test [5] was inactive.
Turning to `CCOC(=O)N1CCC(N2C(=O)c3ccc(C(=O)NCCC(C)C)cc3C2=O)CC1`, the result in test [1], in test [4] and in test [5] was inactive. Also, the potentiation was 69% (active) in test [2] and 150% (active) in test [3].
